Experimental data from different studies.
≈ marks a conversion by molar mass, not a printed value.

SMILES	organism	assay	system	setting	measurement	value
C[C@@H](c1ncncc1F)[C@](O)(Cn1cncn1)c1ccc(F)cc1F	Acanthamoeba polyphaga	parasite growth, resazurin		7 days	IC50	55.3 µM
CCOC(=O)C=c1[nH]c(=O)c(=Cc2cn(-c3ccccc3)nc2-c2ccccc2)s1	Bacillus subtilis	microbial growth, well diffusion		100000 µg/mL	inhibition zone	14 mm
CCOC(=O)c1nc2ccccc2c(=O)n1Cc1cn(-c2ccc(C(=O)O)cc2)nn1	Nakaseomyces glabratus	microbial growth, broth dilution	ATCC90030	24 h	IC50	87.7 µg/mL
CCCCCCC/C=C/C(=O)N1C(=O)/C(=C(\O)c2ccc(F)cc2)C(=O)C1CC(C)C (centres unmarked)	Proteus vulgaris	microbial growth	ATCC33420		MIC	> 200 µg/mL
Cc1c(NN=C2SC(CC#N)=NC2=O)c(=O)n(-c2ccccc2)n1C	Bacillus subtilis	microbial growth, well diffusion		100000 µg/mL	inhibition zone	14 mm
CCCCCCC/C=C/C(=O)N1C(=O)/C(=C(/C)O)C(=O)C1CO (centres unmarked)	Proteus vulgaris	microbial growth	ATCC33420		MIC	> 200 µg/mL
CCOC(=O)c1nc2ccccc2c(=O)n1Cc1cn(-c2ccc([N+](=O)[O-])cc2)nn1	Nakaseomyces glabratus	microbial growth, broth dilution	ATCC90030	24 h	IC50	316 µg/mL
C[C@@H]1[C@H](O)[C@@H](C)/C=C/C=C/C=C/C=C/C=C/C=C/C=C/[C@H](O[C@@H]2O[C@H](C)[C@@H](O)[C@H](N)[C@@H]2O)C[C@@H]2O[C@](O)(C[C@@H](O)C[C@@H](O)[C@H](O)CC[C@@H](O)C[C@@H](O)CC(=O)O[C@H]1C)C[C@H](O)[C@H]2C(=O)O	Nakaseomyces glabratus	microbial killing	ATCC90030		MFC	1.35 µM
C[C@@H]1[C@H](O)[C@@H](C)/C=C/C=C/C=C/C=C/C=C/C=C/C=C/[C@H](O[C@@H]2O[C@H](C)[C@@H](O)[C@H](N)[C@@H]2O)C[C@@H]2O[C@](O)(C[C@@H](O)C[C@@H](O)[C@H](O)CC[C@@H](O)C[C@@H](O)CC(=O)O[C@H]1C)C[C@H](O)[C@H]2C(=O)O	Cryptococcus neoformans	microbial killing	ATCC90113		MFC	1.5 µg/mL
O=C(O)c1nc2ccccc2c(=O)n1Cc1cn(-c2ccccc2)nn1	Nakaseomyces glabratus	microbial growth, broth dilution	ATCC90030	24 h	IC50	566 µg/mL
O=C1NC(=S)S/C1=C\c1c2ccccc2c(-c2ccc(N(c3ccccc3)c3ccccc3)cc2)c2ccccc12	Bacillus subtilis	microbial killing, broth dilution	ATCC6633		MBC	> 1000 µg/mL
CC1(C)S[C@@H]2[C@H](NC(=O)[C@H](N)c3ccccc3)C(=O)N2[C@H]1C(=O)O	Listeria monocytogenes	microbial growth, agar dilution		26.93 µM	inhibition	100%
CCCCCCC/C=C/C(=O)N1C(=O)/C(=C(\O)C2CCNCC2)C(=O)C1CC(C)C (centres unmarked)	Proteus vulgaris	microbial growth	ATCC33420		MIC	200 µg/mL (≈ 478 µM)
Cc1ccc(-n2cc(Cn3c(C(=O)O)nc4ccccc4c3=O)nn2)cc1	Nakaseomyces glabratus	microbial growth, broth dilution	ATCC90030	24 h	IC50	288 µg/mL
CCCCCCC/C=C/C(=O)N1C(=O)/C(=C(/C)O)C(=O)C1Cc1ccc(O)cc1 (centres unmarked)	Proteus vulgaris	microbial growth	ATCC33420		MIC	> 200 µg/mL
CCOC(=O)c1c(N)csc1-c1cn(-c2ccccc2)nc1-c1ccc(C)cc1	Bacillus subtilis	microbial killing, broth dilution			MBC	0.25 µg/mL (≈ 0.62 µM)
O=C1NC(=S)S/C1=C\c1ccc(-c2ccc(N(c3ccccc3)c3ccccc3)cc2)c2ccccc12	Bacillus subtilis	microbial killing, broth dilution	ATCC6633		MBC	> 1000 µg/mL
N#CC(=Cc1ccccc1O)C1=NC(=O)C(=Cc2cn(-c3ccccc3)nc2-c2ccccc2)S1	Bacillus subtilis	microbial growth, well diffusion		100000 µg/mL	inhibition zone	25 mm
CCOC(=O)c1nc2ccccc2c(=O)n1Cc1cn(-c2cccc(F)c2)nn1	Nakaseomyces glabratus	microbial growth, broth dilution	ATCC90030	24 h	IC50	365 µg/mL
CCOC(=O)C=c1[nH]c(=O)c(=Cc2cn(-c3ccccc3)nc2-c2ccc(C)cc2)s1	Bacillus subtilis	microbial growth, well diffusion		100000 µg/mL	inhibition zone	13 mm
CCOC(=O)c1nc2ccccc2c(=O)n1Cc1cn(-c2ccc(C)cc2)nn1	Nakaseomyces glabratus	microbial growth, broth dilution	ATCC90030	24 h	IC50	8.4 µg/mL
N#CC(=Cc1cn(-c2ccccc2)nc1-c1ccccc1)C1=NC(=O)CS1	Bacillus subtilis	microbial growth, well diffusion		100000 µg/mL	inhibition zone	29 mm
CC(C)Oc1c(NC(=O)c2ccc(NC(=O)[C@H](CC(N)=O)NC(=O)c3ccc(NC(=O)c4ccc(C#N)cn4)cc3)cc2)ccc(C(=O)Nc2ccc(C(=O)O)cc2)c1O	Proteus vulgaris	microbial growth	DSM2140		MIC	0.06 µg/mL (≈ 0.0738 µM)
